What is called EC50 is the midpoint of the concentration-response curve.

Where “and” joins values, the source holds several entries; their conditions need not be identical. Equal values may be shown once.

The test system of series [1] is B/Wisconsin/1/2010 (Yamagata). The experiment in a line: Viral titer reduction at high MOI. It counts as cell-based, influenza B virus. The conditions noted are these: both 12 h p.i. and 24 h p.i., MOI of 1, MDCK.
The nature of the next series: in vitro. The conditions noted are these: dog.
For series [2], the system named is influenza A and B viruses. The experiment in a line: Plaque reduction assay, summary over the tested panel of viruses. It counts as cell-based. The conditions noted are these: Influenza A virus, read-out: EC50 values against these viruses. In general terms: Plaques are areas of infected cells; plaque reduction assays count them against a control.
The test system of series [3] is A/WSN/33 (H1N1). The experiment in a line: Time-of-addition experiment in MDCK cells. The conditions noted are these: NMS-873 1.8 μM; for antiviral activity when added at 8 h post infection / effect on virus replication when present before or during infection: oseltamivir carboxylate 1 μM. It counts as cell-based, influenza A virus.
In series [4] the test system is influenza vRNPs (NP) nuclear export. It is filed as cell-based, influenza A virus.
The next series concerns MDCK cells. To be noted: MDCK cells treated for 48 h.
In series [5] the test system is A/Washington/29/2009 (H1N1). It is filed as cell-based, influenza A virus. To be noted: NMS-873 1 or 3 μM, oseltamivir carboxylate 1 μM.
For series [6], the system named is A/WSN/33 (H1N1) viral proteins. It counts as cell-based, influenza A virus.
Series [7] relates to A/WSN/33 (H1N1). It counts as cell-based, influenza A virus.
For the next series, the system named is A549 cells. The experiment in a line: Cellular cytotoxicity in A549 cells. To be noted: 3 μM. It counts as cell-based, human. The method in brief:
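A549 human alveolar epithelial cells were incubated with serial concentrations of the test compound, up to 3 μM, for 24 or 48 h. Cell viability was then measured by neutral red uptake.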

As to `Cc1cc(OCc2nnc(SC3CCCC3)n2-c2cccnc2)ccc1-c1ccc(S(C)(=O)=O)cc1` [NMS-873], in series [1] (1 μM), the “reduction of viral titer” value is recorded as “more than 1.8 log10 units”. Besides, in series [1] (3 μM), the “inhibition of virus (viral titer)” value is listed as “completely inhibited”. Also, the CC50 in “in vitro” came out at 2720 ± 30 nM. For the same compound, the EC50 in series [2] fell in the range of 28 to 56 nM. In addition, in the series with A/WSN/33 (H1N1) [3], the “antiviral efficacy when added at 6 h post infection” value is recorded as “dramatically decreased”, the “antiviral activity when added at 8 h post infection” value is recorded as “completely abolished” and the “effect on virus replication when present before or during infection” value is “no antiviral activity was observed”. For the same compound, in series [4], the NP subcellular localization entry is given as “NP largely accumulated in the nucleus”; the “virus entry and NP nuclear import” value is given as “neither affected the virus entry nor NP nuclear import”. The “concentration up to which no cellular cytotoxicity was observed” value in the series with MDCK cells is on record as “up to 1.85 μM”. Moreover, the “antiviral activity (viral titer)” value in series [5] is listed as “potent antiviral activity”. In series [6], the “levels of other viral proteins PA, PB1, HA and NS1” value was “broadly reduced”; the “protein expression levels of M1 and NP” value is “significantly reduced”. For the same compound, the “reduction of viral titer” value with A/WSN/33 (H1N1) [7] is 1.3–1.4 log10 units and 2.2–3.1 log10 units. The “cytotoxicity at highest drug concentration tested” value with A549 cells is “not cytotoxic”.
For the compound `CCC(CC)O[C@@H]1C=C(C(=O)O)C[C@H](N)[C@H]1NC(C)=O` [Oseltamivir carboxylate], in the series on A/WSN/33 (H1N1) [3], the “antiviral activity when added at 8 h post infection” value is “potent inhibition” and the “effect on virus replication when present before or during infection” value is on record as “no effect”. Also, the “reduction of viral titer” value with A/WSN/33 (H1N1) [7] is recorded as 2.1–2.5 log10 units.

The record behind these values is PMC6482079 (European journal of pharmaceutical sciences : official …, 2019).
